Measured values as given in ChEMBL document CHEMBL4266027, “Cyanobufalins: Cardioactive Toxins from Cyanobacterial Blooms” (J Nat Prod, 2018).

Key:
[1] = test system: Cardiac muscle cell; assay: Toxicity in human inducible pluripotent stem cell derived cardiomyocytes assessed as change in beating amplitude at 8 nM after 12 hrs; assay type: cell-based; conditions: 0.008 µM
Summary of the method: (§1)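 Human iPSC-derived cardiomyocytes (Cor.4U) were grown to stable beating cultures and monitored by impedance in real time with 20 s recordings. Compounds were given as a dilution series from 0.32 nM to 5 μM, dosed twice 24 h apart, with monitoring over 48 h. Beating amplitude was taken from each negative peak to the following positive peak and reported as % change.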

[2] = test system: MCF7; assay: Cytotoxicity against human MCF7 cells assessed as decrease in cell viability after 72 hrs by MTS assay; assay type: functional, cell-based; conditions: MCF7, 72 h
Summary of the method: (§2)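 Cell proliferation assay using the MTS reagent. Compounds were tested as a dilution series, and EC50 values were derived from the concentration–response data.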

[3] = test system: Cardiac muscle cell; assay: Toxicity in human inducible pluripotent stem cell derived cardiomyocytes assessed as change in beating amplitude at 8 nM after 24 hrs; assay type: cell-based; conditions: 0.008 µM; summary of the method: as §1
[4] = test system: Cardiac muscle cell; assay: Toxicity in human inducible pluripotent stem cell derived cardiomyocytes assessed as increase in beating amplitude at >40 nM; assay type: cell-based
Summary of the method: (§3)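 Cor.4U hiPSC-derived cardiomyocytes grown to stable beating cultures, then monitored by impedance in RTCA Cardio plates with 20 s recordings. Compounds tested as a dilution series from 0.32 nM to 5 μM, dosed twice 24 h apart, followed over 48 h. Beating amplitude is taken from each negative peak to the next positive peak and reported as percent change.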

[5] = test system: MES-SA/Dx5; assay: Cytotoxicity against human MES-SA/Dx5 cells assessed as decrease in cell viability after 72 hrs by MTS assay; assay type: functional, cell-based; conditions: MES-SA/Dx5, 72 h; summary of the method: as §2
[6] = test system: Cardiac muscle cell; assay: Toxicity in human inducible pluripotent stem cell derived cardiomyocytes assessed as change in beating amplitude at 0.32 nM after 33 mins; assay type: cell-based; conditions: 0.55 h, 0.00032 µM; summary of the method: as §1
[7] = test system: Cardiac muscle cell; assay: Toxicity in human inducible pluripotent stem cell derived cardiomyocytes assessed as change in beating amplitude at 1.6 nM after 33 mins; assay type: cell-based; conditions: 0.55 h, 0.0016 µM; summary of the method: as §1
[8] = test system: MES-SA; assay: Cytotoxicity against human MESSA cells assessed as decrease in cell viability after 72 hrs by MTS assay; assay type: functional, cell-based; summary of the method: as §2
[9] = test system: Cardiac muscle cell; assay: Toxicity in human inducible pluripotent stem cell derived cardiomyocytes assessed as change in beating amplitude at 8 nM after 4 hrs; assay type: cell-based; conditions: 0.008 µM; summary of the method: as §3
[10] = test system: Cardiac muscle cell; assay: Toxicity in human inducible pluripotent stem cell derived cardiomyocytes assessed as change in beating amplitude at 40 nM after 48 hrs; assay type: cell-based; conditions: 0.04 µM; summary of the method: as §1
[11] = test system: Cardiac muscle cell; assay: Toxicity in human inducible pluripotent stem cell derived cardiomyocytes assessed as change in beating amplitude at 1.6 nM after 4 hrs; assay type: cell-based; conditions: 0.0016 µM; summary of the method: as §1
[12] = test system: Cardiac muscle cell; assay: Toxicity in human inducible pluripotent stem cell derived cardiomyocytes assessed as change in beating amplitude at 1.6 nM after 36 hrs; assay type: cell-based; conditions: 0.0016 µM; summary of the method: as §1
[13] = test system: HUVEC; assay: Cytotoxicity against human HUVEC cells assessed as decrease in cell viability after 72 hrs by MTS assay; assay type: cell-based; summary of the method: as §2
[14] = test system: Cardiac muscle cell; assay: Toxicity in human inducible pluripotent stem cell derived cardiomyocytes assessed as change in beating amplitude at 0.32 nM after 24 hrs; assay type: cell-based; conditions: 0.00032 µM; summary of the method: as §1
[15] = test system: Cardiac muscle cell; assay: Toxicity in human inducible pluripotent stem cell derived cardiomyocytes assessed as change in beating amplitude at 0.32 nM after 66 mins; assay type: cell-based; conditions: 1.1 h, 0.00032 µM; summary of the method: as §1
[16] = test system: Cardiac muscle cell; assay: Toxicity in human inducible pluripotent stem cell derived cardiomyocytes assessed as change in beating amplitude at 8 nM after 33 mins; assay type: cell-based; conditions: 0.55 h, 0.008 µM; summary of the method: as §1
[17] = test system: Cardiac muscle cell; assay: Toxicity in human inducible pluripotent stem cell derived cardiomyocytes assessed as change in beating amplitude at 0.32 nM after 4 hrs; assay type: cell-based; conditions: 0.00032 µM; summary of the method: as §1
[18] = test system: Cardiac muscle cell; assay: Toxicity in human inducible pluripotent stem cell derived cardiomyocytes assessed as change in beating amplitude at 1.6 nM after 66 mins; assay type: cell-based; conditions: 1.1 h, 0.0016 µM; summary of the method: as §1
[19] = test system: CCRF S-180; assay: Cytotoxicity against mouse S180 cells assessed as decrease in cell viability after 72 hrs by MTS assay; assay type: functional, cell-based; conditions: CCRF S-180, 72 h; summary of the method: as §2
[20] = test system: Cardiac muscle cell; assay: Toxicity in human inducible pluripotent stem cell derived cardiomyocytes assessed as change in beating amplitude at 1.6 nM after 8 mins; assay type: cell-based; conditions: 0.0016 µM; summary of the method: as §1
[21] = test system: HepG2; assay: Cytotoxicity against human HepG2 cells assessed as decrease in cell viability after 72 hrs by MTS assay; assay type: functional, cell-based; conditions: HepG2, 72 h; summary of the method: as §2
[22] = test system: Cardiac muscle cell; assay: Toxicity in human inducible pluripotent stem cell derived cardiomyocytes assessed as change in beating amplitude at 40 nM after 8 mins; assay type: cell-based; conditions: 0.04 µM; summary of the method: as §1
[23] = test system: 786-0; assay: Cytotoxicity against human 786-O cells assessed as decrease in cell viability after 72 hrs by MTS assay; assay type: functional, cell-based; conditions: 786-0, 72 h; summary of the method: as §2
[24] = test system: Cardiac muscle cell; assay: Toxicity in human inducible pluripotent stem cell derived cardiomyocytes assessed as change in beating amplitude at 8 nM after 8 mins; assay type: cell-based; conditions: 0.008 µM; summary of the method: as §3
[25] = test system: HCT-116; assay: Cytotoxicity against human HCT116 cells assessed as decrease in cell viability after 72 hrs by MTS assay; assay type: functional, cell-based; conditions: HCT-116, 72 h; summary of the method: as §2
[26] = test system: Cardiac muscle cell; assay: Toxicity in human inducible pluripotent stem cell derived cardiomyocytes assessed as change in beating amplitude at 1.6 nM after 12 hrs; assay type: cell-based; conditions: 0.0016 µM; summary of the method: as §1
[27] = test system: Cardiac muscle cell; assay: Toxicity in human inducible pluripotent stem cell derived cardiomyocytes assessed as change in beating amplitude at 1.6 nM after 24 hrs; assay type: cell-based; conditions: 0.0016 µM; summary of the method: as §1
[28] = test system: NCI-H1975; assay: Cytotoxicity against human NCI-H1975 cells assessed as decrease in cell viability after 72 hrs by MTS assay; assay type: functional, cell-based; conditions: NCI-H1975, 72 h; summary of the method: as §2
[29] = test system: Cardiac muscle cell; assay: Toxicity in human inducible pluripotent stem cell derived cardiomyocytes assessed as change in beating amplitude at 8 nM after 66 mins; assay type: cell-based; conditions: 1.1 h, 0.008 µM; summary of the method: as §3
[30] = test system: Cardiac muscle cell; assay: Toxicity in human inducible pluripotent stem cell derived cardiomyocytes assessed as change in beating amplitude at 0.32 nM after 12 hrs; assay type: cell-based; conditions: 0.00032 µM; summary of the method: as §1
[31] = test system: U-87 MG; assay: Cytotoxicity against human U87MG cells assessed as decrease in cell viability after 72 hrs by MTS assay; assay type: functional, cell-based, U-87MG ATCC; summary of the method: as §2
[32] = test system: SK-OV-3; assay: Cytotoxicity against human SKOV3 cells assessed as decrease in cell viability after 72 hrs by MTS assay; assay type: functional, cell-based; conditions: SK-OV-3, 72 h; summary of the method: as §2
[33] = test system: Cardiac muscle cell; assay: Toxicity in human inducible pluripotent stem cell derived cardiomyocytes assessed as change in beating amplitude at 8 nM after 36 hrs; assay type: cell-based; conditions: 0.008 µM; summary of the method: as §3
[34] = test system: Cardiac muscle cell; assay: Toxicity in human inducible pluripotent stem cell derived cardiomyocytes assessed as change in beating amplitude at 0.32 nM after 8 mins; assay type: cell-based; conditions: 0.00032 µM; summary of the method: as §1
[35] = test system: Cardiac muscle cell; assay: Toxicity in human inducible pluripotent stem cell derived cardiomyocytes assessed as change in beating amplitude at 0.32 nM after 48 hrs; assay type: cell-based; conditions: 0.00032 µM; summary of the method: as §1
[36] = test system: Cardiac muscle cell; assay: Toxicity in human inducible pluripotent stem cell derived cardiomyocytes assessed as change in beating amplitude at 8 nM after 48 hrs; assay type: cell-based; conditions: 0.008 µM; summary of the method: as §3
[37] = test system: BXPC-3; assay: Cytotoxicity against human BxPC3 cells assessed as decrease in cell viability after 72 hrs by MTS assay; assay type: functional, cell-based; conditions: BXPC-3, 72 h; summary of the method: as §2
[38] = test system: Cardiac muscle cell; assay: Toxicity in human inducible pluripotent stem cell derived cardiomyocytes assessed as change in beating amplitude at 40 nM after 66 mins; assay type: cell-based; conditions: 1.1 h, 0.04 µM; summary of the method: as §1
[39] = test system: Cardiac muscle cell; assay: Toxicity in human inducible pluripotent stem cell derived cardiomyocytes assessed as change in beating amplitude at 40 nM after 33 mins; assay type: cell-based; conditions: 0.55 h, 0.04 µM; summary of the method: as §1
[40] = test system: Cardiac muscle cell; assay: Toxicity in human inducible pluripotent stem cell derived cardiomyocytes assessed as change in beating amplitude at 0.32 nM after 36 hrs; assay type: cell-based; conditions: 0.00032 µM; summary of the method: as §1
[41] = test system: Cardiac muscle cell; assay: Toxicity in human inducible pluripotent stem cell derived cardiomyocytes assessed as change in beating amplitude at 1.6 nM after 48 hrs; assay type: cell-based; conditions: 0.0016 µM; summary of the method: as §1

Compound `C[C@]12CC[C@H](O)C[C@H]1CC[C@@H]1[C@@H]2CC[C@]2(C)[C@@H](c3ccc(=O)oc3)CC[C@]12O` [BUFALIN] has an Activity [1] of 35%, an EC50 [2] of 42 nM and an Activity [3] of -22%. For the same compound, the Activity [4] was “Toxic”, the EC50 [5] was 18 nM and the Activity [6] was -2%. For the same compound, the Activity [7] was -0.6%, the EC50 [8] was 28 nM and the Activity [9] was 34%. The Activity [10] was -84.3%, the Activity [11] was 11% and the Activity [12] was -2.9%. It also gave an EC50 [13] of 12 nM, an Activity [14] of 32% and an Activity [15] of -4.4%. For the same compound, the Activity [16] was 3.1%, the Activity [17] was 12% and the Activity [18] was -2.7%. The EC50 [19] was > 20000 nM, the Activity [20] was 1.8% and the EC50 [21] was 35 nM. It also gave an Activity [22] of 8.5%, an EC50 [23] of 7.5 nM and an Activity [24] of 2.8%. For the same compound, the EC50 [25] was 11 nM, the Activity [26] was 8.9% and the Activity [27] was 4.3%. The EC50 [28] was 13 nM, the Activity [29] was 10% and the Activity [30] was 17%. The EC50 [31] was 14 nM, the EC50 [32] was 10 nM and the Activity [33] was 7.6%. It also gave an Activity [34] of -3%, an Activity [35] of 42% and an Activity [36] of -32%. It also gave an EC50 [37] of 11 nM, an Activity [38] of -62% and an Activity [39] of 21%. It also gave an Activity [40] of 62% and an Activity [41] of -10%.
